According to ChEMBL document CHEMBL4613265, “Novel Human Neutral Sphingomyelinase 2 Inhibitors as Potential Therapeutics for Alzheimer's Disease” (J Med Chem, 2020):
pIC50: −log10 of the molar value. Blank lines part the entries; values can stand above or below the compound they belong to. Calls of active or inactive are those of the source. The rule behind the calls is not given here.

Columns and labels:
[1] = Stability in human liver microsomes assessed as parent compound remaining at 1 uM measured after 60 mins in absence of NADPH by LC-MS/MS analysis; type: ADME, Microsome; settings: liver microsomes, read-out: Stability
Outline: (§1)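 Cofactor-free control for cofactor-independent degradation. Mouse or human liver microsomes at 0.2 mg/mL, 1 μM compound (final), 100 mM potassium phosphate at pH 7.4, no NADPH regenerating system. Adding microsomes started the reaction; run in triplicate. Sampled at 60 min and quenched with three volumes of ice-cold acetonitrile spiked with internal standard.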

[2] = Stability in mouse liver microsomes assessed as parent compound remaining at 1 uM measured after 60 mins in absence of NADPH by LC-MS/MS analysis; type: ADME, Microsome; settings: liver microsomes, read-out: Stability; outline: as §1
[3] = target: T1, Sphingomyelin phosphodiesterase 3 (Homo sapiens, UniProt Q9NY59); test: Inhibition of human recombinant full-length nSMase expressed in HEK293 cells using sphingomyelin as substrate measured after 1 hr by alkaline phosphatase, choline oxidase and horseradish peroxidase dependent H2O2 detection-coupled amplex reagent based fluorescence assay
T1 sequence (Q9NY59 whole entry): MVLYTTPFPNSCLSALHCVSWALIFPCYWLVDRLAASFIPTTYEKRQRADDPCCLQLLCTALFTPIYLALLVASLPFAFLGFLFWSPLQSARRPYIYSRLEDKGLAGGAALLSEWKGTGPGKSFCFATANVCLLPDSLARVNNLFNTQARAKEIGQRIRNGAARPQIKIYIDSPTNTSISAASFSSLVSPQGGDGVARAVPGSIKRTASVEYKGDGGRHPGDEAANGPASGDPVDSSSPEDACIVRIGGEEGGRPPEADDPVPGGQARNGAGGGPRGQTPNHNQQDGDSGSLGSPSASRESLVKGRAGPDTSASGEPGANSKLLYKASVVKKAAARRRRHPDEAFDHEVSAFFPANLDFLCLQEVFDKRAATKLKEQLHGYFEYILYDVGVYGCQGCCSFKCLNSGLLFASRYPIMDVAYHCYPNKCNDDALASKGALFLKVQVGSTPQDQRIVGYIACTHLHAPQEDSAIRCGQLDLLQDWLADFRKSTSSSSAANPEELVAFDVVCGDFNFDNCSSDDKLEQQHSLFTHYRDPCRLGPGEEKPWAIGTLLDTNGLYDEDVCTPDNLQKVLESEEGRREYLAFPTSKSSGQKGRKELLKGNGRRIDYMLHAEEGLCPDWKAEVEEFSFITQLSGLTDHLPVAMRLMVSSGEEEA

[4] = Stability in mouse liver microsomes assessed as CYP450-mediated metabolism by measuring parent compound remaining at 1 uM measured after 60 mins in presence of NADPH generating system by LC-MS/MS analysis; type: ADME; settings: 1 h
Outline: (§2)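 Liver microsomes from mouse or human, 0.2 mg/mL, with 1 μM compound (final) in 100 mM potassium phosphate at pH 7.4. Adding microsomes started the reaction; triplicates. After 60 min, quenched with 3 volumes of ice-cold acetonitrile containing internal standard.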

[5] = system: HL-60; test: Cytotoxicity against human HL60 cells by XTT assay; type: cell-based
[6] = system: CCRF-CEM; test: Cytotoxicity against human CCRF-CEM cells by XTT assay; type: cell-based
[7] = system: HepG2; test: Cytotoxicity against human HepG2 cells by XTT assay; type: cell-based
[8] = system: HeLa S3; test: Cytotoxicity against human HeLaS3 cells by XTT assay; type: cell-based
[9] = target: Phosphatidylinositol 4-kinase alpha (Homo sapiens) (UniProt P42356); test: Inhibition of PI4K3alpha (unknown origin)
Sequence of Phosphatidylinositol 4-kinase alpha (Homo sapiens) (P42356 whole entry, looked up): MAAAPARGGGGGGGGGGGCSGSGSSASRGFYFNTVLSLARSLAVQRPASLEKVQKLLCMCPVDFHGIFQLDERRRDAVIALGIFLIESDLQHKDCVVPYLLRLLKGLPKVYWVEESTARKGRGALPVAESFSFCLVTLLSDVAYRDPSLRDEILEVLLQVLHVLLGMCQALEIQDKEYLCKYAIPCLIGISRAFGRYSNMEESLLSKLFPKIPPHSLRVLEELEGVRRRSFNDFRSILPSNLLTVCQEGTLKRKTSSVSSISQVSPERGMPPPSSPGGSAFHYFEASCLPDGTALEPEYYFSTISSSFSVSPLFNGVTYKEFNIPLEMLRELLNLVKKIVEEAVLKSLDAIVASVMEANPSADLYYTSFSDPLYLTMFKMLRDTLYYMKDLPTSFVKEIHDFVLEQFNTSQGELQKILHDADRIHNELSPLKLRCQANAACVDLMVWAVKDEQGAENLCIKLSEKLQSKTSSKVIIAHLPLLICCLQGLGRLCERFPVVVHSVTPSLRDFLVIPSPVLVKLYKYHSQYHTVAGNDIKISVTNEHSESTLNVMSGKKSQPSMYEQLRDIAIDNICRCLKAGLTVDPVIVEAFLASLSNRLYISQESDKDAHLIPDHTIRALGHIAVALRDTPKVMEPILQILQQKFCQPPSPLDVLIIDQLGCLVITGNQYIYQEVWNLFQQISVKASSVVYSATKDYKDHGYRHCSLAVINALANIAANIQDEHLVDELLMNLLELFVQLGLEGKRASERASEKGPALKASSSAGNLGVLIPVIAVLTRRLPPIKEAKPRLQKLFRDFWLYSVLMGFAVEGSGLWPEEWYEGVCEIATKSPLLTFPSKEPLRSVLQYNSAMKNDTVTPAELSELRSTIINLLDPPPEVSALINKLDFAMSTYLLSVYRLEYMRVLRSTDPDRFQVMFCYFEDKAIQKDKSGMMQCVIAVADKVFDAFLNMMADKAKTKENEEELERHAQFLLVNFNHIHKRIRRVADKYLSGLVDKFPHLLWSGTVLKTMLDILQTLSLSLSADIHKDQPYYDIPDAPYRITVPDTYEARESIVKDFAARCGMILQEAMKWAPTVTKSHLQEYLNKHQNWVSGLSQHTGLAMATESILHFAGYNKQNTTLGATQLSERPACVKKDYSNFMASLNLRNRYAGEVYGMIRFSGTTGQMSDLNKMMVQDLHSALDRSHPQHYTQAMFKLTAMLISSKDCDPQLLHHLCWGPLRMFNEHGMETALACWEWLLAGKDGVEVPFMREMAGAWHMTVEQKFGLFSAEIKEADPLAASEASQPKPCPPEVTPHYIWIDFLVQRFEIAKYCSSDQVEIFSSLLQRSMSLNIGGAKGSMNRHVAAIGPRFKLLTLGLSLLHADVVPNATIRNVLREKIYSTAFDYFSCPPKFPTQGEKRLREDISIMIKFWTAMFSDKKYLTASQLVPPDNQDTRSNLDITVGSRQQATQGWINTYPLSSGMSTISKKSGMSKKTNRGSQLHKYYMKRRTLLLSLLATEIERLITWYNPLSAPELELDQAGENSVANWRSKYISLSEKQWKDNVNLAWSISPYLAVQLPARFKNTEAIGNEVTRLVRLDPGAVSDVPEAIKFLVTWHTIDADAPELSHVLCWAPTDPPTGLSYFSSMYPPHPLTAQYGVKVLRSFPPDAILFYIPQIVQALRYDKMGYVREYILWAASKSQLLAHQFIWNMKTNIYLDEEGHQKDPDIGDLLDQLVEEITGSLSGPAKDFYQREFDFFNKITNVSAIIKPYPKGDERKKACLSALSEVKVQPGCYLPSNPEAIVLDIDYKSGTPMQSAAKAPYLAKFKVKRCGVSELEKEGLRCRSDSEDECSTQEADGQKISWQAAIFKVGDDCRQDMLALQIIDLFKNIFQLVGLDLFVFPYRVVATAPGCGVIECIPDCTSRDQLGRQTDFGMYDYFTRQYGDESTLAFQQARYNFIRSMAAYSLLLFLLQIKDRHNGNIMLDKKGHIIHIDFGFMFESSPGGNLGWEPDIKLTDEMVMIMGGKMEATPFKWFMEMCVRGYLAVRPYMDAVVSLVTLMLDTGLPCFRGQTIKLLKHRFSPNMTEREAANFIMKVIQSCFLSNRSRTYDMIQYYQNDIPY

[10] = target: Phosphatidylinositol 4-kinase beta (Homo sapiens, UniProt Q9UBF8); test: Inhibition of PI4K3beta (unknown origin)
Sequence of Phosphatidylinositol 4-kinase beta (Q9UBF8 whole entry): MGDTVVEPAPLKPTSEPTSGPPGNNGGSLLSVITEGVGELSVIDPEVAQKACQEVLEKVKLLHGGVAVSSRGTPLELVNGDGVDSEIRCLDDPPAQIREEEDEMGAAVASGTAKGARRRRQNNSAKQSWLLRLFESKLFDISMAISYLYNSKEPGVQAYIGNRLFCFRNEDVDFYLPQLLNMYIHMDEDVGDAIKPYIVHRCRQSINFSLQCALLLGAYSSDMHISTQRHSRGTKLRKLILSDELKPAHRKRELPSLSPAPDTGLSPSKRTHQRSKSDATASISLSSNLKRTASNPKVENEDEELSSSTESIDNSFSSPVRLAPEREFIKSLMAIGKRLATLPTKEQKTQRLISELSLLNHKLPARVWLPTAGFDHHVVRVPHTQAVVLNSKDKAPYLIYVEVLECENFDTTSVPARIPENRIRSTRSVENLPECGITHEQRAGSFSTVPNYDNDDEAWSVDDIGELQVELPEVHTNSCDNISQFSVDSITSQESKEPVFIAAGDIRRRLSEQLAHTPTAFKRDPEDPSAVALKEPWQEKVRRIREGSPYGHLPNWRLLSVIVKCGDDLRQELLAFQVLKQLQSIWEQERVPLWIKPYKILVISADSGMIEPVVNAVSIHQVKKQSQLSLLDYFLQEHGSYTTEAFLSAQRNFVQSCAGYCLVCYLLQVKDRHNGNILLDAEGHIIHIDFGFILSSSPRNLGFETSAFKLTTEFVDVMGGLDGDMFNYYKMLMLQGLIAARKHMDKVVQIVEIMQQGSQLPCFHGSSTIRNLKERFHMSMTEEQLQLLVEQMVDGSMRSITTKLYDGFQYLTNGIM

[11] = system: Cytochrome P450; test: Stability in human liver microsomes assessed as CYP450-mediated metabolism by measuring parent compound remaining at 1 uM measured after 60 mins in presence of NADPH generating system by LC-MS/MS analysis; type: ADME; settings: 1 h; outline: as §2
[12] = system: Mus musculus; test: Suppression of cognitive dysfunction in 5XFAD transgenic B6SJLF1/J mouse model of Alzheimer's disease assessed as body weight gain at 10 mg/kg, ip administered daily for 5 months measured during compound dosing; type: functional, organism-based
Outline: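 Male and female hemizygous 5XFAD and WT littermates were dosed from age 3 months with 10 mg/kg ip daily or vehicle (5% DMSO, 5% Tween 80, 90% PBS), n = 13–16. Body weight was followed to study day 150 (8 months). Groups were compared by two-way ANOVA.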

[13] = system: Cytochrome P450; test: Drug metabolism in human liver microsomes assessed as CYP450-mediated O-dealkylation at 1 uM measured after 60 mins in presence of NADPH generating system by LC-MS/MS analysis; type: ADME; settings: 1 h
Outline: (§3)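 Mouse or human liver microsomes at 0.2 mg/mL, compound at 1 μM final. Controls run without cofactors. Quenched at 60 min with cold acetonitrile containing internal standard; read as % remaining.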

[14] = AUClast in 5XFAD transgenic B6SJLF1/J mouse plasma at 10 mg/kg, ip by LC-MS/MS analysis; type: ADME, organism-based
Outline: (§4)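 Hemizygous 5XFAD mice aged 11 months received one terminal ip dose of 10 mg/kg in NMP–Tween 80–saline (2.5:5:92.5 v/v/v). […] Extraction by acetonitrile protein precipitation with losartan as internal standard, then LC–MS/MS. Noncompartmental analysis: Cmax and Tmax observed; AUC to 6 h by log–linear trapezoidal rule.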

[15] = Cmax in 5XFAD transgenic B6SJLF1/J mouse plasma at 10 mg/kg, ip by LC-MS/MS analysis; type: ADME, organism-based; design: dose 10 mg/kg, route intraperitoneal; outline: as §4
[16] = AUClast in 5XFAD transgenic B6SJLF1/J mouse brain at 10 mg/kg, ip by LC-MS/MS analysis; type: ADME, organism-based; outline: as §4
[17] = Cmax in 5XFAD transgenic B6SJLF1/J mouse brain at 10 mg/kg, ip by LC-MS/MS analysis; type: ADME, organism-based; design: dose 10 mg/kg, route intraperitoneal; outline: as §4
[18] = system: Mus musculus; test: Suppression of cognitive dysfunction in 5XFAD transgenic B6SJLF1/J mouse model of Alzheimer's disease assessed as increase in freezing behavior response to 1000 Hz tone conditioned stimulus at 10 mg/kg, ip administered daily for 5 months measured during 120 secs of testing by contextual fear conditioning assay; type: functional, organism-based
Outline: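 Dosed daily ip at 10 mg/kg (vehicle 5% DMSO/5% Tween 80/90% PBS) from 3 months, n = 13–16, then tested at 8 months. Day 1: 240 s in chamber with two pairings of a 30 s 1000 Hz tone and a 2 s 0.5 mA footshock, at 120 and 180 s. Day 2: contextual test, 300 s in same chamber. Day 3: novel box for 240 s with tone during last 120 s. Read-out: freezing.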

[19] = Drug metabolism in mouse liver microsomes assessed as CYP450-mediated O-dealkylation at 1 uM measured after 60 mins in presence of NADPH generating system by LC-MS/MS analysis; type: ADME; settings: 1 h; outline: as §3
[20] = system: Cytochrome P450; test: Drug metabolism in human liver microsomes assessed as CYP450-mediated O-demethylated metabolite formation at 1 uM measured after 60 mins in presence of NADPH generating system by LC-MS/MS analysis; type: ADME; settings: 1 h
[21] = Tmax in 5XFAD transgenic B6SJLF1/J mouse brain at 10 mg/kg, ip by LC-MS/MS analysis; type: ADME, organism-based; outline: as §4
[22] = Tmax in 5XFAD transgenic B6SJLF1/J mouse plasma at 10 mg/kg, ip by LC-MS/MS analysis; type: ADME, organism-based; outline: as §4

Structure (SMILES): COc1ccc(-n2c(C)nc3c(N4CC[C@@H](NC(C)=O)C4)nc(C)nc32)cc1OC
- remaining at 1 h, 1 µM [1]: > 95%
- remaining at 1 h, 1 µM [2]: > 95%
- pIC50 [3]: < 4.00
- Parent compound remaining [4]: 104%

Structure (SMILES): COc1ccc(-c2c(C)nc3c(NCCNC(C)=O)cc(C)nn23)cc1OC
- Activity [5]: Non-Toxic
- Activity [6]: Non-Toxic
- Activity [7]: Non-Toxic
- pIC50 [3]: < 5.00
- Activity [8]: Non-Toxic
- inhibition [9]: inactive

Structure (SMILES): COc1ccc(-c2c(C)nc3c(N4CC[C@H](NC(C)=O)C4)cc(C)nn23)cc1OC
- Activity [5]: Non-Toxic
- Activity [6]: Non-Toxic
- Activity [7]: Non-Toxic
- Activity [8]: Non-Toxic
- inhibition [9]: inactive
- pIC50 [10]: < 5.00

Structure (SMILES): COc1ccc(-c2c(C)nc3c(N4CC[C@@H](NC(=O)Oc5ccccc5)C4)cc(C)nn23)cc1OC
- Activity [12]: Active
- Drug metabolism [13]: Metabolite_Detected
- AUC(0-t) [14]: 22.1 µM·h
- Cmax [15]: 7.7 µM
- Activity [5]: Non-Toxic
- AUC(0-t) [16]: 13 µM·h
- Activity [6]: Non-Toxic
- Activity [7]: Non-Toxic
- Cmax [17]: 3.89 µM
- Activity [18]: Active
- Drug metabolism [19]: Metabolite_Detected
- Drug metabolism [20]: Metabolite_Detected
- Tmax [21]: 30 min
- Activity [8]: Non-Toxic
- inhibition [9]: inactive
- pIC50 [10]: < 5.00
- Tmax [22]: 15 min

Structure (SMILES): COc1ccc(-c2c(C)nc3c(N4CC[C@@H](NC(C)=O)C4)cc(C)nn23)cc1OC
- remaining at 1 h, 1 µM [1]: > 95%
- Activity [5]: Non-Toxic
- Activity [6]: Non-Toxic
- Activity [7]: Non-Toxic
- remaining at 1 h, 1 µM [2]: > 95%
- Activity [8]: Non-Toxic
- inhibition [9]: inactive
- pIC50 [10]: < 5.00

Structure (SMILES): COc1ccc(-c2c(C)nc3c(N4CC[C@@H](NS(=O)(=O)c5ccc(C(F)(F)F)cc5)C4)cc(C)nn23)cc1OC
- remaining at 1 h, 1 µM [1]: > 95%
- Stability [11]: 61%
- remaining at 1 h, 1 µM [2]: > 95%
- Parent compound remaining [4]: 15%

Second part, the compound after the results:

- remaining at 1 h, 1 µM [1]: > 95%
- Stability [11]: 32%
- remaining at 1 h, 1 µM [2]: > 95%
- Parent compound remaining [4]: 7%
Structure (SMILES): COc1ccc(-c2c(C)nc3c(N4CC[C@@H](NS(=O)(=O)c5ccc(Cl)cc5)C4)cc(C)nn23)cc1OC

- remaining at 1 h, 1 µM [1]: > 95%
- Stability [11]: 84%
- remaining at 1 h, 1 µM [2]: > 95%
- Parent compound remaining [4]: 32%
Structure (SMILES): CSc1ccc(-c2c(C)nc3c(N4CC[C@@H](NC(C)=O)C4)cc(C)nn23)cc1

- remaining at 1 h, 1 µM [1]: > 95%
- remaining at 1 h, 1 µM [2]: > 95%
- pIC50 [3]: < 4.00
Structure (SMILES): COc1ccc(-c2c(C)oc3c(N4CC[C@@H](NC(C)=O)C4)cc(C)nc23)cc1OC

- remaining at 1 h, 1 µM [1]: > 95%
- Stability [11]: 12%
- remaining at 1 h, 1 µM [2]: > 95%
- Parent compound remaining [4]: 5%
Structure (SMILES): COc1ccc(-c2c(C)nc3c(N4CC[C@@H](NS(=O)(=O)c5ccc(C(C)=O)cc5)C4)cc(C)nn23)cc1OC

- remaining at 1 h, 1 µM [1]: > 95%
- Stability [11]: 20%
- remaining at 1 h, 1 µM [2]: > 95%
- Parent compound remaining [4]: 6%
Structure (SMILES): COc1ccc(-c2c(C)nc3c(N4CC[C@@H](NC(=O)C(F)(F)c5ccccc5)C4)cc(C)nn23)cc1OC

- remaining at 1 h, 1 µM [1]: > 95%
- remaining at 1 h, 1 µM [2]: > 95%
- pIC50 [3]: < 4.00
Structure (SMILES): COc1ccc(-c2scc3c(N4CC[C@@H](NC(C)=O)C4)nc(C)nc23)cc1OC

- remaining at 1 h, 1 µM [1]: > 95%
- Stability [11]: 114%
- remaining at 1 h, 1 µM [2]: > 95%
- Parent compound remaining [4]: 72%
Structure (SMILES): CC(=O)N[C@@H]1CCN(c2cc(C)nn3c(-c4ccc(OC(F)(F)F)cc4)c(C)nc23)C1

- remaining at 1 h, 1 µM [1]: > 95%
- Stability [11]: 43%
- remaining at 1 h, 1 µM [2]: > 95%
- Parent compound remaining [4]: 20%
Structure (SMILES): COc1ccc(-c2c(C)nc3c(N4CC[C@@H](NS(=O)(=O)c5ccccc5)C4)cc(C)nn23)cc1OC
